According to ChEMBL document CHEMBL4715813, “Allicin-inspired pyridyl disulfides as antimicrobial agents for multidrug-resistant Staphylococcus aureus” (Eur J Med Chem, 2018):
Converted amounts (≈) assume the structure as drawn. The source made the active and inactive calls. No cut-off for these calls is given here.

Tests used:
[1] = tested on: Staphylococcus aureus; test: Antibacterial activity against vancomycin-resistant Staphylococcus aureus HIP11714 assessed as zone of inhibition by disc diffusion method; format: functional
[2] = tested on: Enterococcus faecalis; test: Antibacterial activity against vancomycin-susceptible Enterococcus faecalis ATCC 29212 assessed as zone of inhibition by disc diffusion method; format: functional
[3] = tested on: Staphylococcus aureus; test: Antibacterial activity against methicillin-susceptible Staphylococcus aureus ATCC 25923 assessed as bacterial growth inhibition incubated for 20 hrs by broth dilution method; format: functional
In short: (§1)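 Broth microdilution: 0.5 McFarland suspension from an overnight culture, diluted 1:100 in cation-adjusted Mueller Hinton broth (CAMHB), given serial dilutions of test agent for 20 h at 37 °C. MIC is the lowest concentration with no visible growth.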

[4] = tested on: Staphylococcus aureus; test: Antibiofilm activity against methicillin-resistant Staphylococcus aureus assessed as disruption of preformed biofilm at 1 to 5 times of MIC incubated for 20 hrs by crystal violet staining based assay; format: functional, organism-based
[5] = tested on: Staphylococcus aureus; test: Bactericidal activity against methicillin-susceptible Staphylococcus aureus ATCC 25923 assessed as bacterial killing incubated for over night; format: functional
In short: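 5 μL from each well was spotted on agar and incubated overnight. MBC was taken as the lowest concentration with no visible growth.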

[6] = tested on: Staphylococcus aureus; test: Ratio of MBC to MIC against vancomycin-intermediate resistant Staphylococcus aureus Mu50 ATCC 700699; format: functional
In short: (§2)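 For MBC, 5 μL from each well was spotted on agar and incubated overnight; MBC is the lowest concentration with no visible growth. Ratio taken as MBC over MIC.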

[7] = tested on: Staphylococcus aureus; test: Antibacterial activity against methicillin-susceptible Staphylococcus aureus ATCC 25923 in presence of glutathione; format: functional
In short: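 Broth microdilution MIC: a 0.5 McFarland suspension from overnight culture was diluted 1:100 in cation-adjusted Mueller Hinton broth supplemented with glutathione 100 μM. It was exposed to serial dilutions for 20 h at 37 °C. MIC was taken as the lowest concentration with no visible growth.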

[8] = tested on: HepG2; test: Cytotoxicity against human HepG2 cells assessed as reduction in cell viability after 72 hrs by MTT assay; format: cell-based; conditions: HepG2, 72 h
In short: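 MTT viability: MDA-MB-231 and HepG2 cells (kept in DMEM with 10% FBS) were seeded at 5000/well and allowed to adhere overnight. They were exposed to 0.001–100 μM for 72 h, then given MTT 1 mg/mL in PBS pH 7.4 for 2 h. Formazan was dissolved in DMSO and A570 read. IC50 was taken from dose-response curves.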

[9] = tested on: Staphylococcus aureus; test: Antibacterial activity against hospital acquired methicillin-resistant Staphylococcus aureus ATCC 43300 assessed as zone of inhibition by disc diffusion method; format: functional
[10] = tested on: Staphylococcus aureus; test: Antibacterial activity against methicillin-susceptible Staphylococcus aureus ATCC 25923 in presence of 10% v/v serum; format: functional
[11] = tested on: Staphylococcus aureus; test: Antibacterial activity against heterogeneous vancomycin-intermediate resistant Staphylococcus aureus Mu3 ATCC 700698 assessed as zone of inhibition by disc diffusion method; format: functional
[12] = tested on: Klebsiella pneumoniae; test: Antibacterial activity against multidrug-resistant Klebsiella pneumoniae ATCC 700603 assessed as zone of inhibition by disc diffusion method; format: functional
[13] = tested on: Staphylococcus aureus; test: Antibacterial activity against vancomycin-intermediate Staphylococcus aureus clinical isolate 12 assessed as bacterial growth inhibition after 20 hrs by broth microdilution assay; format: functional; in short: as §1
[14] = tested on: Staphylococcus aureus; test: Bactericidal activity against vancomycin-intermediate resistant Staphylococcus aureus Mu50 ATCC 700699 assessed as bacterial killing incubated for over night; format: functional; in short: as §2
[15] = tested on: Staphylococcus aureus; test: Antibacterial activity against heterogeneous vancomycin-intermediate Staphylococcus aureus Mu3 ATCC 700698 assessed as bacterial growth inhibition measured between 5 to 7 passages by broth dilution method; format: functional
In short: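 Serial passage with hVISA Mu3, VISA and VRSA strains grown at 0.5× MIC of agent (± equimolar vancomycin). […] MIC was read visually at each passage.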

[16] = tested on: Staphylococcus aureus; test: Antibacterial activity against methicillin-susceptible Staphylococcus aureus ATCC 25923 assessed as zone of inhibition by disc diffusion method; format: functional
[17] = tested on: Staphylococcus aureus; test: Bactericidal activity against heterogeneous vancomycin-intermediate Staphylococcus aureus Mu3 ATCC 700698 assessed as bacterial killing incubated for over night; format: functional; in short: as §2
[18] = tested on: Staphylococcus aureus; test: Antibacterial activity against heterogeneous vancomycin-intermediate Staphylococcus aureus Mu3 ATCC 700698 assessed as bacterial growth inhibition incubated for 20 hrs by broth dilution method; format: functional; in short: as §1
[19] = tested on: Enterobacter cloacae; test: Antibacterial activity against Enterobacter cloacae ATCC 23355 assessed as zone of inhibition by disc diffusion method; format: functional
[20] = tested on: Staphylococcus aureus; test: Bacteriostatic activity against methicillin-susceptible Staphylococcus aureus ATCC 25923 assessed as reduction in colony forming unit at 4 times of MIC measured up to 4 hrs by time kill assay; format: functional, organism-based
In short: (§3)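 Time-kill: a 1:100 dilution of 0.5 McFarland S. aureus […] suspension was exposed to 0, 1 and 4× MIC. At 0, 1, 2 and 4 h, samples were serially diluted in PBS and plated on MHA. CFU were counted after 30 h incubation.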

[21] = tested on: Staphylococcus aureus; test: Antibacterial activity against vancomycin-resistant Staphylococcus aureus clinical isolate 10 assessed as bacterial growth inhibition after 20 hrs by broth microdilution assay; format: functional; in short: as §1
[22] = tested on: Staphylococcus aureus; test: Induction of intracellular oxidant species generation in Staphylococcus aureus ATCC 25923 by DCFH-DA dye based fluorescence assay; format: functional, organism-based
In short: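 OD600 1.5 suspension of S. aureus […] in HBSS given agent (from 2 or 10 mM stock), DMSO or water, then DCFH diacetate from a 100 μM stock in DMSO. Intracellular oxidation read by fluorescence (ex 485, em 535 nm).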

[23] = tested on: Staphylococcus aureus; test: Antibacterial activity against vancomycin-intermediate resistant Staphylococcus aureus Mu50 ATCC 700699 assessed as bacterial growth inhibition incubated for 20 hrs by broth dilution method; format: functional; in short: as §1
[24] = tested on: Staphylococcus aureus; test: Bacteriostatic activity against methicillin-susceptible Staphylococcus aureus ATCC 25923 assessed as reduction in colony forming unit at 1 times of MIC measured up to 4 hrs by time kill assay; format: functional, organism-based; conditions: time hrs <=4; in short: as §3
[25] = tested on: Staphylococcus aureus; test: Antibacterial activity against linezolid-resistant Staphylococcus aureus assessed as bacterial growth inhibition incubated for 20 hrs by broth dilution method; format: functional; in short: as §1
[26] = tested on: Staphylococcus epidermidis; test: Antibacterial activity against Staphylococcus epidermidis ATCC 14990 assessed as zone of inhibition by disc diffusion method; format: functional
[27] = tested on: Staphylococcus aureus; test: Synergistic antibacterial activity against vancomycin-resistant Staphylococcus aureus HIP14300 assessed as fractional inhibitory concentration index incubated for 20 hrs in presence of vancomycin by checkerboard titration assay; format: functional
In short: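 Checkerboard: VRSA HIP14300 as a 0.5 McFarland suspension diluted 1:100 in CAMHB, inoculated into twofold serial dilutions of disulfide and vancomycin, sealed, 20 h at 37 °C. Growth read by MTT staining with DMSO solubilization. ΣFIC = FIC1h + FICVAN; synergy ≤ 0.5, indifferent >0.5–≤4, antagonism >4.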

[28] = tested on: Staphylococcus aureus; test: Antibacterial activity against community acquired methicillin-resistant Staphylococcus aureus BAA 1747 assessed as zone of inhibition by disc diffusion method; format: functional
[29] = tested on: Staphylococcus aureus; test: Antibacterial activity against methicillin-susceptible Staphylococcus aureus ATCC 25923 in presence of 0.05% v/v albumin; format: functional

Structure (SMILES): CCCCCCCCSSc1ccccn1
- diameter of the inhibition zone (DIZ) [1]: 38 mm
- diameter of the inhibition zone (DIZ) [2]: 12 mm
- MIC [3]: 12.5 µM (≈ 3.19 µg/mL)
- Activity [4]: Dose-dependent effect
- MBC [5]: > 50 µM
- Ratio [6]: 8
- MIC [7]: 50 µM
- IC50 [8]: ≥ 100 µM
- diameter of the inhibition zone (DIZ) [9]: 38 mm
- MIC [10]: 25 µM
- diameter of the inhibition zone (DIZ) [11]: 37 mm
- diameter of the inhibition zone (DIZ) [12]: 0 mm
- MIC50 [13]: 12.5 µM (≈ 3.19 µg/mL)
- MIC90 [13]: 12.5 µM (≈ 3.19 µg/mL)
- MBC [14]: 25 µM (≈ 6.39 µg/mL)
- MIC [15]: > 50 µM
- diameter of the inhibition zone (DIZ) [16]: 30 mm
- MBC [17]: > 50 µM
- MIC [18]: 12.5 µM (≈ 3.19 µg/mL)
- diameter of the inhibition zone (DIZ) [19]: 0 mm
- Activity [20]: Active
- MIC50 [21]: 6.25 µM (≈ 1.6 µg/mL)
- MIC90 [21]: 12.5 µM (≈ 3.19 µg/mL)
- Activity [22]: Active
- MIC [23]: 3.13 µM (≈ 0.8 µg/mL)
- Activity [24]: Active
- MIC [25]: 25 µM (≈ 6.39 µg/mL)
- diameter of the inhibition zone (DIZ) [26]: 46 mm
- FIC [27]: <=0.5
- diameter of the inhibition zone (DIZ) [28]: 30 mm
- MIC [29]: 12.5 µM
